Results reported in ChEMBL document CHEMBL3392993, “Identification of indole-3-carboxylic acids as non-ATP-competitive Polo-like kinase 1 (Plk1) inhibitors” (Bioorg Med Chem Lett, 2015).
Active and inactive are the calls of the source. The calls are words filed in the database; no cut-off is given here.

What was measured:
MCF7 = test: Antiproliferative activity against human MCF7 cells assessed as growth inhibition after 72 hrs by MTT assay; conditions: MCF7, 72 h
HeLa [1] = test: Antiproliferative activity against human HeLa cells assessed as growth inhibition after 72 hrs by MTT assay
[2] = molecular target: Serine/threonine-protein kinase PLK2 (Homo sapiens, UniProt Q9NYY3); test: Inhibition of recombinant Plk2 (unknown origin)
[3] = molecular target: Serine/threonine-protein kinase PLK3 (Homo sapiens, UniProt Q9H4B4); test: Inhibition of recombinant Plk3 (unknown origin)
HeLa [4] = test: Induction of apoptosis in human HeLa cells assessed as PARP cleavage at 1 uM after 24 to 48 hrs by Western blot analysis; format: functional, cell-based
How it was run: (§1)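 HeLa cells exposed to 1 µM for 24 h, with treatment continued to 48 h. Cell proteins analysed by western blot for PARP, total Caspase-3 and its cleaved active form.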

HeLa [5] = test: Induction of apoptosis in human HeLa cells assessed as increase in cleaved caspase-3 level at 1 uM after 24 to 48 hrs by Western blot analysis; format: functional, cell-based; how it was run: as §1
HeLa [6] = test: Induction of apoptosis in human HeLa cells assessed as apoptotic cells at 1 uM after 24 hrs using annexin V/propidium iodide double staining by flow cytometry (reference value: 4.4 %); format: functional

Chain of Serine/threonine-protein kinase PLK2 (Q9NYY3 whole entry): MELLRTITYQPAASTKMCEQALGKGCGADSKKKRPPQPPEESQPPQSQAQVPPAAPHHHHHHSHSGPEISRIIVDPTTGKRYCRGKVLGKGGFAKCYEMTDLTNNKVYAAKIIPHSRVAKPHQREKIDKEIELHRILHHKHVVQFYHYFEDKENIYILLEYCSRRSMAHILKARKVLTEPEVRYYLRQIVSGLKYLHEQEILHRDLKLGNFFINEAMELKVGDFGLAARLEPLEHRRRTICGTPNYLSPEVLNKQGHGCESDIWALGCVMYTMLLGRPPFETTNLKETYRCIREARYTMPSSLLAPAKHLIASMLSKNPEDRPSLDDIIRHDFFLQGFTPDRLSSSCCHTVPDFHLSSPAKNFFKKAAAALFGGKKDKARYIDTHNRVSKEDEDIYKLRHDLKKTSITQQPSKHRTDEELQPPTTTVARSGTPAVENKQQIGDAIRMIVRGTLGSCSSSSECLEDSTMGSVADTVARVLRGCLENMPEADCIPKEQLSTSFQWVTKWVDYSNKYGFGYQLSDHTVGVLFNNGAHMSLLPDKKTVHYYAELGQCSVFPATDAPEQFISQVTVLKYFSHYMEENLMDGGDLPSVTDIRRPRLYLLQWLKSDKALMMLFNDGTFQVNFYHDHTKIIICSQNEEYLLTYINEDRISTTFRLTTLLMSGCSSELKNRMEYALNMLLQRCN
Chain of Serine/threonine-protein kinase PLK3 (Q9H4B4 whole entry): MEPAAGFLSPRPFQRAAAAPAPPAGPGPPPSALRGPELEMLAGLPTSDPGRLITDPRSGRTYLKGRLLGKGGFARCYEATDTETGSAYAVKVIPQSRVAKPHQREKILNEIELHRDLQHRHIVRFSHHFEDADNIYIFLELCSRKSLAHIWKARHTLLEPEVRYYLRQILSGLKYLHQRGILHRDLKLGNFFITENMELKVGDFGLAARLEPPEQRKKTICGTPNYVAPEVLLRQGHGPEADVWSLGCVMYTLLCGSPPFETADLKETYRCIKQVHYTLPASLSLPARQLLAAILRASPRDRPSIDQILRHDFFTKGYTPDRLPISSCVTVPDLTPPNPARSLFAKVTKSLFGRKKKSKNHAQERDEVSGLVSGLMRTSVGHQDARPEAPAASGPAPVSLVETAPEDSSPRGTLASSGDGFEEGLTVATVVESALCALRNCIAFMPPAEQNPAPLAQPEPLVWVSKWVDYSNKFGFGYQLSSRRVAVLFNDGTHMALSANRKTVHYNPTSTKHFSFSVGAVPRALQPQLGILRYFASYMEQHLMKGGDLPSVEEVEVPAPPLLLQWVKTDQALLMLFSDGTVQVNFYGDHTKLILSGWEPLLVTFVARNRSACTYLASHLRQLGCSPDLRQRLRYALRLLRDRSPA

Row | SMILES | IC50 (MCF7) [µM] | IC50 (HeLa [1]) [µM] | IC50 [2] [µM] | IC50 [3] [µM] | Activity (HeLa [4]) | Activity (HeLa [5]) | Activity (HeLa [6]) [%]
1 | O=C(O)Cc1cn(CC(O)CN2CCOCC2)c2ccccc12 (racemic) | > 10 | 2.13 |  |  |  |  | 
2 | CN1CCN(CC(O)Cn2cc(CC(=O)O)c3ccccc32)CC1 (racemic) | 2.44 | 3.97 |  |  |  |  | 
3 | O=C(O)c1cn(CC(O)CN2CCCCC2)c2ccccc12 (racemic) | 5.33 | 4.92 |  |  |  |  | 
4 | CCN(CC)CC(O)Cn1cc(C(=O)O)c2ccccc21 (racemic) | 4.37 | 6.72 |  |  |  |  | 
5 | CCN(CC)CC(O)Cn1cc(CC(=O)O)c2ccccc21 (racemic) | 3.16 | 6.63 |  |  |  |  | 
6 | O=C(O)Cc1cn(CC(O)CN2CCCCC2)c2ccccc12 (racemic) | 1.89 | 0.97 |  |  |  |  | 
7 | CC1=CC(=O)C(C(C)C)=CC1=O [THYMOQUINONE] | 6.19 | 2.06 | 14.7 | > 50 |  |  | 
8 | O=C(O)Cc1cn(CC(O)CN2CCCC2)c2ccccc12 (racemic) | 1.15 | 0.72 | > 50 | > 50 | Active | Active | 12.7
9 | O=C(O)CCc1cn(CC(O)CN2CCCC2)c2ccccc12 (racemic) | > 10 | 4.95 |  |  |  |  | 
10 | O=C(O)CCc1cn(CC(O)CN2CCCCC2)c2ccccc12 (racemic) | 8.79 | > 10 |  |  |  |  | 
11 | CN1CCN(CC(O)Cn2cc(C(=O)O)c3ccccc32)CC1 (racemic) | > 10 | > 10 |  |  |  |  | 
12 | O=C(O)c1cn(CC(O)CN2CCCC2)c2ccccc12 (racemic) | > 10 | 7.34 |  |  |  |  | 
